Data reported in ChEMBL document CHEMBL5108039, “Piperazine tethered bergenin heterocyclic hybrids: design, synthesis, anticancer activity, and molecular docking studies” (RSC Med Chem, 2022).
Active and inactive are the calls of the source. No cut-off for these calls is given here.

What was measured:
SCC-9 [1] = assay: Induction of apoptosis in human SCC-9 cells assessed as necrotic cells at 32.4 uM incubated for 24 hrs by Annexin V-FITC/PI staining based flow cytometric analysis (reference value: 0.1 %); format: functional
CAL-27 [2] = assay: Induction of apoptosis in human CAL-27 cells assessed as early apoptotic cells at 16 uM incubated for 24 hrs by Annexin V-FITC/PI staining based flow cytometric analysis (reference value: 0.1 %); format: functional
Procedure, shortened: (§1)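 CAL27 cells were treated with vehicle, doxorubicin or test compounds at 10–63 μM, and apoptosis was assessed by annexin V–FITC/PI staining with flow cytometry. Cells were scored as live, early apoptotic, late apoptotic or necrotic. The vehicle was DMSO (0.01%).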

CAL-27 [3] = assay: Induction of apoptosis in human CAL-27 cells assessed as necrotic cells at 32 uM incubated for 24 hrs by Annexin V-FITC/PI staining based flow cytometric analysis (reference value: 0.0 %); format: functional
SCC-9 [4] = assay: Induction of apoptosis in human SCC-9 cells assessed as downregulation of Nanog gene expression at 32 uM by qRT-PCR analysis; format: functional, cell-based
SCC-9 [5] = assay: Induction of apoptosis in human SCC-9 cells assessed as upregulation of E-cad gene expression at 16 uM by qRT-PCR analysis; format: functional, cell-based
CAL-27 [6] = assay: Induction of apoptosis in human CAL-27 cells assessed as upregulation of Bax gene expression at 32 uM by qRT-PCR analysis; format: functional, cell-based
Procedure, shortened: (§2)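 CAL27 cells were treated with test agents at different concentrations. Relative mRNA levels of vimentin, E-cad, Nanog, Oct-4, Bax and Bcl-2 were then quantified by qRT-PCR as apoptosis, EMT and stemness markers.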

SCC-9 [7] = assay: Induction of apoptosis in human SCC-9 cells assessed as downregulation of Oct-4 gene expression at 16 uM by qRT-PCR analysis; format: functional, cell-based
SCC-9 [8] = assay: Induction of apoptosis in human SCC-9 cells assessed as downregulation of Oct-4 gene expression at 32 uM by qRT-PCR analysis; format: functional, cell-based
SCC-9 [9] = assay: Cell cycle arrest in human SCC-9 cells assessed as accumulation at G2/M phase at 32.4 uM incubated for 24 hrs by flow cytometry (reference value: 14.2 %); format: functional
CAL-27 [10] = assay: Induction of apoptosis in human CAL-27 cells assessed as downregulation of vimentin gene expression at 32 uM by qRT-PCR analysis; format: functional, cell-based
Procedure, shortened: (§3)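 CAL27 cells were treated with test compounds at several concentrations. Relative expression of vimentin, E-cad, Nanog, Oct-4, Bax and BcL-2 was measured by qRT-PCR against vehicle-treated control cells.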

CAL-27 [11] = assay: Induction of apoptosis in human CAL-27 cells assessed as downregulation of vimentin gene expression at 16 uM by qRT-PCR analysis; format: functional, cell-based; procedure, shortened: as §3
CAL-27 [12] = assay: Induction of apoptosis in human CAL-27 cells assessed as upregulation of Bax gene expression at 16 uM by qRT-PCR analysis; format: functional, cell-based; procedure, shortened: as §2
CAL-27 [13] = assay: Cell cycle arrest in human CAL-27 cells assessed as accumulation at S phase at 32 uM incubated for 24 hrs by flow cytometry (reference value: 3.6 %); format: functional
SCC-9 [14] = assay: Induction of apoptosis in human SCC-9 cells assessed as early apoptotic cells at 16.2 uM incubated for 24 hrs by Annexin V-FITC/PI staining based flow cytometric analysis (reference value: 2.8 %); format: functional
SCC-9 [15] = assay: Induction of apoptosis in human SCC-9 cells assessed as downregulation of vimentin gene expression at 32 uM by qRT-PCR analysis; format: functional, cell-based
SCC-9 [16] = assay: Cell cycle arrest in human SCC-9 cells assessed as accumulation at S phase at 32.4 uM incubated for 24 hrs by flow cytometry (reference value: 14.4 %); format: functional
CAL-27 [17] = assay: Induction of apoptosis in human CAL-27 cells assessed as downregulation of Oct-4 gene expression at 16 uM by qRT-PCR analysis; format: functional, cell-based; procedure, shortened: as §3
SCC-9 [18] = assay: Induction of apoptosis in human SCC-9 cells assessed as late apoptotic cells at 32.4 uM incubated for 24 hrs by Annexin V-FITC/PI staining based flow cytometric analysis (reference value: 1.4 %); format: functional
SCC-9 [19] = assay: Cell cycle arrest in human SCC-9 cells assessed as accumulation at G2/M phase at 16.2 uM incubated for 24 hrs by flow cytometry (reference value: 14.2 %); format: functional
CAL-27 [20] = assay: Induction of apoptosis in human CAL-27 cells assessed as live cells at 32 uM incubated for 24 hrs by Annexin V-FITC/PI staining based flow cytometric analysis (reference value: 99.8 %); format: functional; procedure, shortened: as §1
[21] = Cytotoxicity against human BEAS-2B cells assessed as cell growth inhibition; format: toxicity, cell-based
Procedure, shortened: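 Compounds were dissolved in sterile DMSO as 10 mg ml−1 stocks and tested in vitro for cytotoxicity in a cell-line panel, with DMSO (0.01%) as vehicle control and doxorubicin as standard. Mean IC50 values were reported, and the normal lung epithelial cells were tested up to 100 μM.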

SCC-9 [22] = assay: Cell cycle arrest in human SCC-9 cells assessed as accumulation at G0/G1 phase at 32.4 uM incubated for 24 hrs by flow cytometry (reference value: 70.8 %); format: functional
SCC-9 [23] = assay: Induction of apoptosis in human SCC-9 cells assessed as downregulation of BcL-2 gene expression at 32 uM by qRT-PCR analysis; format: functional, cell-based
SCC-9 [24] = assay: Cell cycle arrest in human SCC-9 cells assessed as accumulation at S phase at 16.2 uM incubated for 24 hrs by flow cytometry (reference value: 14.4 %); format: functional

Q: Which results are given for COc1ccc(-c2csc(NC(=O)CN3CCN(Cc4c(O)c(OC)c(O)c5c4C(=O)OC4C5O[C@H](CO)[C@@H](O)[C@@H]4O)CC3)n2)cc1 (some centres undefined)?
A: Activity (SCC-9 [1]): 33.8%; Activity (CAL-27 [2]): 2.7%; Activity (CAL-27 [3]): 1.9%; Activity (SCC-9 [4]): Active; Activity (SCC-9 [5]): Active; Activity (CAL-27 [6]): Active; Activity (SCC-9 [7]): Active; Activity (SCC-9 [8]): Active; Activity (SCC-9 [9]): 10.5%; Activity (CAL-27 [10]): Active; Activity (CAL-27 [11]): Active; Activity (CAL-27 [12]): Active; Activity (CAL-27 [13]): 3.1%; Activity (SCC-9 [14]): 6.2%; Activity (SCC-9 [15]): Active; Activity (SCC-9 [16]): 12.4%; Activity (CAL-27 [17]): Active; Activity (SCC-9 [18]): 17.5%; Activity (SCC-9 [19]): 10.6%; Activity (CAL-27 [20]): 91%; IC50 [21]: > 100 µM; Activity (SCC-9 [22]): 77.6%; Activity (SCC-9 [23]): Active; Activity (SCC-9 [24]): 16%
